# Data from ChEMBL document CHEMBL1138918, “Discovery of potent and orally available malonyl-CoA decarboxylase inhibitors as cardioprotective agents” (J Med Chem, 2006).
# Activity calls are given as the source filed them. No cut-off for these calls is given here.
# How the values were obtained:
# Rattus norvegicus [1] = organism: Rattus norvegicus; experiment: Increase in glucose oxidation rate in rat heart at 10 uM relative to control; type: functional
# Summary of the method: (§1)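 Isolated working rat hearts; glucose oxidation rate expressed as ratio of compound-treated to 0.05% DMSO vehicle control, n = 8 hearts; test concentration 10 µM, or 1 µM where stated.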
# Rattus norvegicus [2] = organism: Rattus norvegicus; experiment: Increase in glucose oxidation rate in rat heart at 1 uM relative to control; type: functional; summary of the method: as §1
# [3] = Half life in Sprague-Dawley rat at 10 mg/kg, iv; type: ADME, organism-based; parameters: dose 10 mg/kg, route intravenous; settings: in vivo
# [4] = Tmax in Sprague-Dawley rat at 10 mg/kg, po; type: ADME, organism-based; parameters: dose 10 mg/kg, route oral; settings: in vivo
# [5] = Cmax in Sprague-Dawley rat at 10 mg/kg, po; type: ADME, organism-based; parameters: dose 10 mg/kg, route oral; settings: in vivo
# Rattus norvegicus [6] = experiment: Volume of distribution in Sprague-Dawley rat at 10 mg/kg, iv or po; type: ADME, organism-based; parameters: dose 10 mg/kg, route oral; settings: in vivo
# [7] = Oral bioavailability in Sprague-Dawley rat at 10 mg/kg, iv and po; type: ADME, organism-based; settings: in vivo
# Summary of the method: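 Rats dosed iv and po; F computed as ratio of dose-normalized oral to iv plasma AUC over the same time frame.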
# Rattus norvegicus [8] = organism: Rattus norvegicus; experiment: Cardioprotective activity in global ischemia-reperfusion rat model; type: functional, organism-based
# Summary of the method: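 Isolated rat hearts perfused aerobically 30 min, then 30 min global no-flow ischemia and 60 min aerobic reperfusion; compound at 1 µM added to perfusate either before ischemia or at onset of reperfusion.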
SMILES,Activity (Rattus norvegicus [1]) [%],further results
CC(C)(C)OC(=O)CCNC(=O)C1=NOC(C(O)(C(F)(F)F)C(F)(F)F)C1 (stereo unspecified),4.54,
CC(C)(C)OCCCNC(=O)C1=NOC(C(O)(C(F)(F)F)C(F)(F)F)C1 (stereo unspecified),5.42,
CC(CC(=O)OC(C)(C)C)NC(=O)C1=NOC(C(O)(C(F)(F)F)C(F)(F)F)C1 (stereo unspecified),7.32,Activity (Rattus norvegicus [2]): 3.07%; half-life [3]: 2.3 h; Tmax [4]: 0.5 h; Cmax [5]: 2680 ng/mL; Vss (Rattus norvegicus [6]): 2.193 L/kg; bioavailability [7]: 74%; Activity (Rattus norvegicus [8]): Active
CC(C)CCCC(C)NC(=O)C1=NOC(C(O)(C(F)(F)F)C(F)(F)F)C1 (stereo unspecified),1.26,
CC(C)C[C@@H](CC(=O)OC(C)(C)C)NC(=O)C1=NOC(C(O)(C(F)(F)F)C(F)(F)F)C1 (stereo partly specified),3.24,
C[C@@H](CC(=O)OC(C)(C)C)NC(=O)C1=NOC(C(O)(C(F)(F)F)C(F)(F)F)C1 (stereo partly specified),5.01,
CCCCCC(C)NC(=O)C1=NOC(C(O)(C(F)(F)F)C(F)(F)F)C1 (stereo unspecified),0.8,
CC(C)CN(CC(C)C)C(=O)C1=NOC(C(O)(C(F)(F)F)C(F)(F)F)C1 (stereo unspecified),2.11,
CC(C)CC(CC(=O)OC(C)(C)C)NC(=O)C1=NOC(C(O)(C(F)(F)F)C(F)(F)F)C1 (stereo unspecified),4.28,
